Source: PubChem BioAssay (several laboratories)
NF-kB expr up: compounds increasing NF-kB expression in human neuronal cells | NF-kB reporter expression; stronger effect = higher value | fold change at 12.5 µM | 190,000 compounds, 1.6% hits | AID 1239; in the data active = fold change above about 3.3
APP 5'UTR act: activates APP 5'UTR luciferase reporter; 190,000 compounds, 1% hits; SH-SY5Y APP 5'UTR luciferase reporter, luminescence; zero percent = DMSO vehicle wells; activation, % at 2 µM;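 active = activation above a set limit, based on mean plus 3 SD of controls, cut at about 140% in these data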
STAT1 act: increases IFN-gamma driven STAT1 reporter signal; NIH 3T3 STAT1-luciferase reporter, luminescence; 100% = IFN-gamma alone, no compound; activation (% of control), % at 5.5 µM; 200,000 compounds, 2.6% hits; AID 932;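 active = activation above the screen-wide mean activation plus 3 SD, cut at about 130% in these data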
Pf gametocyte: kills late stage P. falciparum gametocytes; P. falciparum stage V gametocytes, ATP luminescence, 24 h; 150,000 compounds, 0.065% hits; inhibition, % at 10.9 µM;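 active = inhibition above the mean plus 3 SD of compounds within the control limits, set per campaign, cut at about 38% in these data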
FLuc inhib CS: Photinus pyralis luciferase inhibition counter-screen | ATPLite firefly luciferase biochemical luminescence, 10 min | P08659 | inhibition, % at 10 µM | 200,000 compounds, 1.5% hits;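 active = inhibition above about 50% when tested at 10 µM, limit read from the data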
Target sequence (P08659 whole entry, looked up): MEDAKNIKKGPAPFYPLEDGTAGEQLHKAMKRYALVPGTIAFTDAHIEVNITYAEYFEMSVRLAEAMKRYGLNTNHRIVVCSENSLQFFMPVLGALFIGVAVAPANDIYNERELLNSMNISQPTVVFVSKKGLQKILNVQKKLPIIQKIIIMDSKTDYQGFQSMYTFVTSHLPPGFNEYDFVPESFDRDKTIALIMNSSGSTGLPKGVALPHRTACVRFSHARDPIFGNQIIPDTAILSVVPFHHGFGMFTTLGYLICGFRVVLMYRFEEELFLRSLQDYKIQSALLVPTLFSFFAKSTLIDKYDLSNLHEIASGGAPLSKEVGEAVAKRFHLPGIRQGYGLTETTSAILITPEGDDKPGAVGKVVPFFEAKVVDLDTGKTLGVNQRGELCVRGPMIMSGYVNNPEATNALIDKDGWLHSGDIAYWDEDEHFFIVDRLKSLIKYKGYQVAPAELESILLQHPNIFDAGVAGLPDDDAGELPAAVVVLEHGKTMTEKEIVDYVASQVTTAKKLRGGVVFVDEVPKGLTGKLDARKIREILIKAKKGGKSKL
FLuc act counter: affects firefly luciferase, flagging false hits in luciferase stimulation screens; P08659; ATPlite luciferase biochemical, luminescence, 10 min; 0 = ATP-free wells, 1 = DMSO control; activation factor at 10 µM; 200,000 tested, under 10 active; AID 1027;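 active = luciferase activation factor, scaled between plate controls, of at least 2 with compound at 10 µM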
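Material: Luciferase/luciferin reagent mix; Doses: test compounds dosed from 2 mM stocks in 100% DMSO; Schedule: 10 min incubation after luciferase reagent addition, room temperature; Measured by: luminescence from luciferase reaction; Read-out: luminescence gain marking luciferase activators.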
Each line names hits and unclear results; the compound was inactive in the other large screens. An excerpt weighted towards active compounds, which were near 3.5% of everything screened.

CC(C)(C)N(CC#CCC(O)(c1ccccc1)c1ccccc1)CCO	none (no result: NF-kB expr up, APP 5'UTR act, STAT1 act, FLuc inhib CS, FLuc act counter)
O=C(NCC1CCCO1)c1cc(-c2ccc(Cl)cc2Cl)on1 (centres undefined)	NF-kB expr up 3.39, FLuc inhib CS 70.8 (no result: Pf gametocyte)
CCS(=O)(=O)Nc1cc(-c2nc3cccnc3s2)ccc1C	STAT1 act 135.3 (no result: Pf gametocyte)
CC(C)C(=O)Nc1ccc2c(c1)Cc1cc(NC(=O)C(C)C)ccc1-2	none (no result: NF-kB expr up, APP 5'UTR act, STAT1 act, FLuc inhib CS, FLuc act counter)
CCCS(=O)(=O)N1CCc2cc(OC)c(OC)cc2C1	none (no result: Pf gametocyte)
Cc1ccc2nc(-c3ccc(NC(=O)C(C)N4C(=O)c5ccccc5C4=O)cc3)sc2c1 (centres undefined)	STAT1 act 141
C[C@]12C(=O)N(c3ccc(Br)cc3)C(=O)N1[C@H]1c3ccccc3OC[C@@H]1[C@H]2c1ccccc1	none (no result: NF-kB expr up, APP 5'UTR act, STAT1 act, FLuc inhib CS, FLuc act counter)
CC(C)CN(/C=N/c1sc2c(c1C#N)CCCCC2)CC(C)C	none (no result: Pf gametocyte)
CCN(c1cccc(C)c1)c1nc2ccsc2c(=O)s1	none (no result: Pf gametocyte)
CC(=O)n1nc(-c2ccccc2)nc1NCc1ccc(N(C)C)cc1	STAT1 act 142
Cc1nc(SCc2ccc(Cl)cc2)ncc1C(=O)O	NF-kB expr up 6.4
CC(C)(C)c1ccc(C(=O)N2CCC(=O)N(C(CO)Cc3ccccc3)CC2)cc1 (centres undefined)	none
COc1ccc2cc(C3CC(c4cccs4)=NN3C(C)=O)c(Cl)nc2c1 (centres undefined)	none (no result: NF-kB expr up, APP 5'UTR act, STAT1 act, FLuc inhib CS, FLuc act counter)
COc1cc(-c2[nH]ncc2CN2CCN(c3cccc(C)n3)CC2)cc(OC)c1OC	none (no result: NF-kB expr up, APP 5'UTR act, STAT1 act, FLuc inhib CS, FLuc act counter)
O=C(N/N=C/c1ccc(Br)o1)c1ccc2c(c1)OCCO2	STAT1 act 130, FLuc inhib CS 74
CCC(=O)Nc1cccc(NC(=O)c2cc3ccccc3o2)c1	STAT1 act 148, FLuc inhib CS 54
O=C(COn1nnc2ccccc21)NCC1CCCCC1	STAT1 act 129 (no result: Pf gametocyte)
CCOC(=O)c1c(C)oc2c1c(C(c1cccnc1)N1CCOCC1)c(O)c1ccccc12 (centres undefined)	NF-kB expr up 3.6 (no result: Pf gametocyte)
CCCc1c(C(=O)OCC)[nH]c2c1C(=O)CCC2	none (no result: Pf gametocyte)
NS(=O)(=O)c1cccc(NC(=O)c2cc3ccccc3o2)c1	FLuc inhib CS 84
Cc1ccc(/C=C/C(=O)Nc2sc3c(c2C#N)CCCC3)o1	none
CCCCCOC(=O)Nc1nnc(CCC)s1	none
CC(C)n1c(-c2ccc(N(C)C)cc2)nc2ccccc21	APP 5'UTR act 170
CC(=O)Nc1cccc(-c2nc3ccc(NC(C)=O)cc3s2)c1	STAT1 act 140, FLuc inhib CS 66
CC1=NN(c2ccccc2)C(=O)/C1=C\c1cc(C)n(-c2ccccc2)c1C	FLuc inhib CS 63
COc1ccc(C(=O)/C=C/c2ccc(O)cc2)cc1	NF-kB expr up 3.57, FLuc inhib CS 55.3 (no result: Pf gametocyte)
CN(C)CCNc1c2c(nc3nnnn13)CCCC2	none
CC(C)c1ccc(/C=C/C(=O)Nc2nncs2)cc1	NF-kB expr up 7, STAT1 act 145, FLuc inhib CS 59 (no result: Pf gametocyte)
Cc1ccc(C(=O)Nc2ccc(O)cc2C(=O)O)cc1	FLuc inhib CS 58.9
Cc1ccc2nc(-c3ccc(NC(=S)NC(=O)C(C)C)cc3)sc2c1	none (no result: Pf gametocyte)
Cc1ccc(C2=NN(S(C)(=O)=O)C(c3cccs3)C2)cc1 (centres undefined)	NF-kB expr up 3.8, STAT1 act 129 (no result: Pf gametocyte)
CSc1ccc(C(=O)/C=C/c2ccc(N)cc2)cc1	NF-kB expr up 10, FLuc inhib CS 89.6
COc1ccc(C(=O)Nc2ccc([N+](=O)[O-])cn2)cc1OC	none (no result: Pf gametocyte)
CCOC(=O)c1ccccc1NC(=O)/C=C/C(=O)O	none
CC(=O)Nc1cccc(NC(=O)Nc2ccc(C(C)=O)cc2)c1	none (no result: Pf gametocyte)
Cn1cc(/C=N\NC(=O)c2cccs2)c2ccccc21	STAT1 act 128.8
CN1CCN(c2cnn(-c3ccccc3)c(=O)c2Br)CC1	none (no result: Pf gametocyte)
Fc1cccc(-c2csc(-c3ccno3)n2)c1	none (no result: NF-kB expr up, APP 5'UTR act, STAT1 act, FLuc inhib CS, FLuc act counter)
COn1cnnc1-c1ccccc1	none
Cc1csc(NC(=O)c2cccn2C)n1	STAT1 act 131 (no result: Pf gametocyte)
O=C(O)C(=O)/C(=C\c1ccc([N+](=O)[O-])cc1)c1ccc2ccccc2n1	STAT1 act 150 (no result: Pf gametocyte)
O=c1c2c(nc3cc(-c4cccc(Cl)c4)[nH]n13)CCC2	NF-kB expr up 5.44, APP 5'UTR act 143.1, STAT1 act 135.0
CC(=O)c1cccc(NC(=O)c2ccc(-c3ccccc3[N+](=O)[O-])o2)c1	NF-kB expr up 4
COC(=O)c1cc(-c2ccc(Br)cc2)on1	none (no result: Pf gametocyte)
Cc1ccc(-c2n[nH]c(=O)c3ccccc23)cc1S(=O)(=O)N(C)C	none (no result: NF-kB expr up, APP 5'UTR act, STAT1 act, FLuc inhib CS, FLuc act counter)
CCS(=O)(=O)c1ncc(CO)n1CCc1ccccc1	none (no result: NF-kB expr up, APP 5'UTR act, STAT1 act, FLuc inhib CS, FLuc act counter)
O=C(CCl)NCc1cc(-c2ccc(Cl)cc2)no1	none
O=C(O)c1ccc(-c2nc3ccccc3s2)o1	none (no result: NF-kB expr up, APP 5'UTR act, STAT1 act, FLuc inhib CS, FLuc act counter)
Cc1ccc2oc(-c3ccccc3)nc2c1	STAT1 act 134.3, FLuc inhib CS 75.7 (no result: Pf gametocyte)
CCC(=O)NC(=S)Nc1ccc(-c2nc3ccccc3s2)cc1	STAT1 act 142
CC(C)N(Cc1nccn1C)C(=O)CCc1nnc(CCCc2ccccc2)o1	STAT1 act 137 (no result: Pf gametocyte)
O=C(Nc1cnc2ccccn2c1=O)c1ccc(Cl)cc1	STAT1 act 130.0
CCC(C)[C@H](N)c1cn([C@@H](Cc2cc3ccccc3[nH]2)C(=O)N2CCNCC2)nn1 (some centres undefined)	none
CCc1nnc(NC(=O)[C@@H](NC(=O)c2cccc(S(=O)(=O)N3CCOCC3)c2)C(C)C)s1	none (no result: Pf gametocyte)
Cc1ccnc(NC(=O)CCC(=O)N(CC(=O)NC2CCCCC2)C2CCCC2)c1	none (no result: NF-kB expr up, APP 5'UTR act, STAT1 act, FLuc inhib CS, FLuc act counter)
Nc1nc(-c2ccc3c(c2)CCCC3)cs1	NF-kB expr up 5.3, STAT1 act 136, FLuc inhib CS 58
N#Cc1c(/N=C/c2ccco2)sc2c1CCC2	FLuc inhib CS 50 (no result: Pf gametocyte)
COc1cccc(C(=O)O/N=C(\N)c2ccc([N+](=O)[O-])cc2)c1OC	STAT1 act 132.4 (no result: APP 5'UTR act, Pf gametocyte)
C(=N\Nc1nc(-c2ccccc2)cs1)/c1ccncc1	STAT1 act 149.2
Cc1c(Cl)cccc1N=Cc1ccc([N+](=O)[O-])s1	none (no result: Pf gametocyte)
O=c1[nH]nc(-c2ccc(F)cc2)cc1Cc1ccccc1	none (no result: NF-kB expr up, APP 5'UTR act, STAT1 act, FLuc inhib CS, FLuc act counter)
N/C(=N\OC(=O)c1ccc(Cl)cc1)c1cccnc1	FLuc inhib CS 94.3
Cc1sc(=NC(=O)c2ccco2)n(C)c1-c1ccc(F)cc1	FLuc inhib CS 80.4 (no result: Pf gametocyte)
CC(=O)c1ccc(NC(=O)c2cc3nc4c(c(C(F)(F)F)n3n2)CCCC4)cc1	none (no result: Pf gametocyte)
O=C(NCCSc1ccccc1)c1ccccc1Cl	NF-kB expr up 4.71, STAT1 act 140.8 (no result: Pf gametocyte)
CN1C(=O)/C(=C\C=C2/CCCN2C)N(C)C1=S	NF-kB expr up 5.7
O=C(NCc1ccccc1F)C1CCCN1C(=O)Nc1ccc(F)cc1 (centres undefined)	none (no result: NF-kB expr up, APP 5'UTR act, STAT1 act, FLuc inhib CS, FLuc act counter)
Cc1ccc(N2NC(C)(c3cccs3)NC2=S)cc1 (centres undefined)	NF-kB expr up 3.3
COc1ccc(C(=O)Nc2ccc(C(=O)c3ccccc3)cc2)cc1	none (no result: NF-kB expr up, APP 5'UTR act, STAT1 act, FLuc inhib CS, FLuc act counter)
O=C(O)c1cccc(-n2c(-c3cnccn3)n[nH]c2=S)c1	none
Cc1ccc(-c2csc(NC(=O)CSc3nnc4c(n3)[nH]c3ccccc34)n2)cc1	none
